High-throughput results as filed in PubChem.
TRPC4 inh = inhibitors of mouse TRPC4 channel; B-score at 10 µM; HEK293 TRPC4beta/mu-opioid, DAMGO-evoked Fluo4 calcium flux; active compounds read low; Q9QUQ5; AID 2247; 300,000 tested, 0.39% active;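 active = B-score over 3 SD under the library average, no early fluorescence shift, positive overall ratio signal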
Target sequence (Q9QUQ5 whole entry, looked up): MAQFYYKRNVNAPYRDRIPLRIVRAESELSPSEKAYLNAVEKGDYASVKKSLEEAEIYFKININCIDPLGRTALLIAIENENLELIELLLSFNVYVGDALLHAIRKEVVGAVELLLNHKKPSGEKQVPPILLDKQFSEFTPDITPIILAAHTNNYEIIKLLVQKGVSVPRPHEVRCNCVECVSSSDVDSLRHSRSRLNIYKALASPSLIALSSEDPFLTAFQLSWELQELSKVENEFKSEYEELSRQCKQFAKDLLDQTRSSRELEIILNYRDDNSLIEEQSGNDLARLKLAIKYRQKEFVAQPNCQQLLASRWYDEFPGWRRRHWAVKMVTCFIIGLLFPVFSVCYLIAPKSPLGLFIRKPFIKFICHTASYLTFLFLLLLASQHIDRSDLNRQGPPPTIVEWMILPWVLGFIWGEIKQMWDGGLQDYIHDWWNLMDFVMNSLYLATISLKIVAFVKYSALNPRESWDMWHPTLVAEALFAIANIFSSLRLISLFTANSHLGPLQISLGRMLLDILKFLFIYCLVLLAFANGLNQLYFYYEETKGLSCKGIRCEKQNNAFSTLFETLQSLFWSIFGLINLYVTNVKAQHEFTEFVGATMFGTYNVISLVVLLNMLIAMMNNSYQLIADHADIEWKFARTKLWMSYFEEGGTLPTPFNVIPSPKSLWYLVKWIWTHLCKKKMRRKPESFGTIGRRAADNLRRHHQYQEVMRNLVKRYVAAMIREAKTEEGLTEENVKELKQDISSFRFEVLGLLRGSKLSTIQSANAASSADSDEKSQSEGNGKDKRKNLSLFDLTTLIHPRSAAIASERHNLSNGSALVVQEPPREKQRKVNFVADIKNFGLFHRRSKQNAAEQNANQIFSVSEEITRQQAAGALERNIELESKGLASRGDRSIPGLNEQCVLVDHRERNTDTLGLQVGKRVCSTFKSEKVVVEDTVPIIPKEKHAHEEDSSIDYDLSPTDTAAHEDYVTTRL
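Test system – stable TRPC4beta/mu-opioid receptor HEK293 cells · Probe or stimulus – DAMGO, a submaximal dose followed by a maximal one · Dosing – one concentration per compound · Signal – Fluo4 calcium fluorescence by kinetic imaging, 5 s 1 Hz baseline · Evaluation – per-well B score of integrated baseline-normalized Fluo4 ratio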
TRPC4 potent = allosterically enhances the mouse TRPC4 cation channel | HEK293 TRPC4beta/mu-opioid, DAMGO EC20, Fluo-4 Ca2+ flux; active compounds read high | Q9QUQ5 | B-score at 10 µM | 310,000 tested, 0.42% active;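 active = B-score of calcium response area above 5 SD of library B-scores, with initial fluorescence ratio within 5 SD of library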
TRPC6 act = activators of mouse TRPC6 channel. HEK293-TRPC6 membrane potential dye fluorescence; active compounds read high. B-score at 10 µM. 310,000 tested, 0.13% active;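 active = B-score of the integrated fluorescence ratio above library mean plus 3 SD, and starting fluorescence ratio within library mean plus 5 SD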;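 note: higher score means more depolarization so channel activation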
TRPC6 inh = blocks the mouse TRPC6 cation channel. HEK293-TRPC6, membrane potential dye, ACh-evoked depolarization; active compounds read low. B-score at 10 µM. 310,000 tested, 1.1% active. Q61143;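 active = B-score under library mean minus 3 SD, initial fluorescence not abnormally high, positive integrated signal ratio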;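 note: B-score derived from integrated fluorescence ratio over the kinetic read; more negative B-score means stronger inhibition of depolarization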
TRPC4 agonist = opens the mouse TRPC4 cation channel; HEK293 TRPC4beta/mu-opioid, Fluo4 calcium fluorescence; active compounds read high; Q9QUQ5; 310,000 tested, 0.49% active; B-score at 10 µM;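 active = B-score above 5 SD of library B-scores, and initial fluorescence ratio not above library mean plus 5 SD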;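 note: positive B-score marks a calcium rise read as TRPC4 activation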
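Assay system – TRPC4beta and mu-opioid receptor HEK293 stable cells · Measured by – Fluo4 fluorescence, kinetic · Schedule – dye loading 45 min room temperature, 110 s kinetic read · Read-out – B-scored integrated calcium fluorescence ratio · Controls – buffer and maximal DAMGO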
HEK293 TRPC6 ctr = parental HEK293 nonspecific activity of TRPC6 modulators. shares compounds with TRPC6 inh. membrane potential dye fluorescence. membrane potential signal change, % at 10 µM. 2,400 tested, 51% active;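 active = membrane potential signal moves up or down beyond 5 SD from buffer-only wells, on both duplicate plates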
HEK293 MPD ctr 2 = second counter-screen for TRPC6 modulators: effect in parental HEK293 cells. AID 488926. membrane potential dye fluorescence; after compound, maximal acetylcholine stimulation. inhibition, % at 10 µM. shares compounds with TRPC6 inh. 2,400 tested, 14% active;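 active = membrane potential signal drops by more than 5 SD from the mean control signal, in both duplicate plates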
TRPC4 ctr mod = tests whether TRPC6 modulators also affect mouse TRPC4 | shares compounds with TRPC6 inh | HEK293 TRPC4/mu-opioid, membrane potential fluorescence | percent change from control (negative = decrease, positive = increase), % at 10 µM | 2,400 tested, 69% active | AID 488927;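 active = membrane potential signal moved up or down beyond 5 SD of buffer control wells, in both duplicate plates, actives on both sides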
TRPC4/MOR inh 2 = second selectivity test of TRPC6 modulators against mouse TRPC4; 2,400 tested, 55% active; AID 488928; HEK293 TRPC4/mu-opioid, membrane potential dye fluorescence; stimulated with maximal-effect DAMGO; shares compounds with TRPC6 inh; inhibition, % at 10 µM;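 active = drop in membrane potential signal beyond 5 SD of the control wells in both duplicate plates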;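 note: TRPC4 counter screen for TRPC6 hits run under conditions tuned for TRPC6 not TRPC4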
TRPC6 block conf = mouse TRPC6 inhibitor confirmation; shares compounds with TRPC6 inh; HEK293-TRPC6, membrane potential dye, ACh-evoked depolarization; inhibition, % at 10 µM; 3,300 tested, 43% active; AID 488960;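 active = fluorescence ratio falls more than 5 SD below the full-stimulation control mean, in both duplicate runs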;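 note: integrated fluorescence ratio of peak minus minimum over baseline after agonist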
TRPC6 act confirm = confirmation of mouse TRPC6 activators; shares compounds with TRPC6 inh; 2,800 tested, 11% active; HEK293-TRPC6 membrane potential dye fluorescence, FDSS; activation, % at 10 µM;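 active = ratio signal rise beyond 5 SD above unstimulated control wells' mean, seen in both duplicate runs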
Each line names hits and unclear results; the compound was inactive in the other large screens (follow-up assays come after a bar, where shown). Compounds with a hit are over-represented: about 2.3% of the library has one in this group of screens.

COc1ccc2c(C)c(C(=O)N3CCN(Cc4ccccc4)CC3)oc2c1	none
O=C(c1cccs1)N1CCC(c2nc3c(nnn3Cc3c(Cl)cccc3Cl)c(=O)[nH]2)CC1	TRPC6 inh -5.4 | HEK293 TRPC6 ctr inactive | HEK293 MPD ctr 2 inactive | TRPC4 ctr mod inactive | TRPC4/MOR inh 2 inactive | TRPC6 block conf inactive | TRPC6 act confirm inactive
Cc1ccc(C(=O)Nc2ccc(N3CCN(C)CC3)cc2)cc1C	TRPC6 inh -6.1 | HEK293 TRPC6 ctr inactive | HEK293 MPD ctr 2 inactive | TRPC4 ctr mod -15% | TRPC4/MOR inh 2 44% | TRPC6 block conf 42% | TRPC6 act confirm inactive
Cc1cc(=O)oc2cc(OCC(=O)N3CCN(C(=O)c4ccco4)CC3)ccc12	TRPC6 inh -5.5 | HEK293 TRPC6 ctr inactive | HEK293 MPD ctr 2 inactive | TRPC4 ctr mod inactive | TRPC4/MOR inh 2 inactive | TRPC6 block conf inactive | TRPC6 act confirm inactive
COC(=O)C1CCN(Cc2ccc(C)cc2)CC1	none
N=c1c(-c2nc3ccccc3[nH]2)cc(C(=O)c2cccs2)nn1-c1ccc(Cl)cc1	TRPC6 inh -6.2 | HEK293 TRPC6 ctr inactive | HEK293 MPD ctr 2 inactive | TRPC4 ctr mod -19% | TRPC4/MOR inh 2 56% | TRPC6 block conf inactive | TRPC6 act confirm inactive
COc1ccccc1NC(=O)CC1COc2ccccc2O1 (centres undefined)	none
CC(=O)CCc1ccc(OCCCCN2CCC(Cc3ccccc3)CC2)cc1	TRPC6 inh -8.4 | HEK293 TRPC6 ctr inactive | HEK293 MPD ctr 2 inactive | TRPC4 ctr mod inactive | TRPC4/MOR inh 2 70% | TRPC6 block conf 46%
Cc1ccc(Nc2nc(N)c3ccccc3n2)cc1C	TRPC6 inh -12 | HEK293 TRPC6 ctr -94% | HEK293 MPD ctr 2 65% | TRPC4 ctr mod -36% | TRPC4/MOR inh 2 78% | TRPC6 block conf 66% | TRPC6 act confirm inactive
CN(C)c1ccc2c3c(ccc(N(C)C)c13)C(=O)OC2	TRPC6 inh -6 | HEK293 TRPC6 ctr -408% | HEK293 MPD ctr 2 inactive | TRPC4 ctr mod -68% | TRPC4/MOR inh 2 44% | TRPC6 block conf inactive | TRPC6 act confirm inactive
O=C1C2CCCCC2C(=O)N1c1ccc(NC2CCN(Cc3ccccc3)CC2)c([N+](=O)[O-])c1 (centres undefined)	TRPC6 inh -6.3, TRPC4 agonist 43 | HEK293 TRPC6 ctr inactive | HEK293 MPD ctr 2 inactive | TRPC4 ctr mod 14% | TRPC4/MOR inh 2 51% | TRPC6 block conf inactive | TRPC6 act confirm inactive
Cc1ccc(CN2CCN(Cc3c(C)nn(-c4ccc(F)cc4)c3C)CC2CCO)o1 (centres undefined)	none
CCOc1cc(S(=O)(=O)NCc2ccccc2)c(OCC)cc1-n1cnnn1	none
COc1ccc(-c2cc(=O)oc3c(C)c(O)c(CN(C)C)cc23)cc1	none
Cc1cc(=O)n2c3ccccc3n(CC(O)CN3CCN(CCO)CC3)c2c1C#N (centres undefined)	none
O=C(NC1CCCCC1)C(c1ccc(F)cc1)N(C(=O)c1csnn1)C1CC1 (centres undefined)	none
Cc1cccc(NC(=S)NC2CC3CCCC(C2)N3CC(C)C)c1 (centres undefined)	none
CC(OC(=O)C1=Cc2ccccc2OC1)C(=O)NC(C)(C)C (centres undefined)	none
